Experimental data as given in ChEMBL document CHEMBL2016570, “Synthesis, biological evaluation, and molecular docking studies of 1,3,4-thiadiazol-2-amide derivatives as novel anticancer agents” (Bioorg Med Chem, 2012).
Active and inactive are the calls of the source. The calls are words filed in the database; no cut-off is given here.

Tests used:
B16-F10 = test: Antiproliferative activity against mouse B16F10 cells after 48 hrs by MTT assay; assay type: functional, cell-based; conditions: B16-F10, 48 h
[1] = Inhibition of bovine brain FAK after 20 mins by turbidimetry; set-up: species or system Bos taurus
MCF7 = test: Antiproliferative activity against human MCF7 cells after 48 hrs by MTT assay; assay type: functional, cell-based; conditions: MCF7, 48 h
Method in brief: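 MCF-7 cells were grown to log phase in RPMI 1640 with 10% FBS, diluted to 2 × 10⁴ cells/mL and seeded, then held 24 h at 37 °C, 5% CO₂. Compounds at pre-set concentrations went into six wells, with staurosporine as positive reference, for 48 h. MTT in PBS (2.5 mg/mL) was added, incubation ran overnight at 37 °C, and OD was read at 570 nm. Triplicate wells per concentration; assay run ≥3 times.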

[2] = biological target: Focal adhesion kinase 1 (Homo sapiens) (UniProt Q05397); test: Inhibition of FAK in human MCF7 cells at 2 to 8 uM by Western blot analysis; assay type: cell-based
Method in brief: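 After treatment, cells were PBS-washed and lysed in Tris/NaCl/PMSF/Na₃VO₄/NP-40/glycerol buffer with phosphatase and protease inhibitors, then spun at 12,000g for 5 min. Protein was measured by BCA, resolved on 10% SDS–PAGE and transferred to PVDF. Membranes were blocked in 5% nonfat milk for 2 h at room temperature, probed with primary antibodies overnight at 4 °C, then HRP secondary. Representative of three independent experiments.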

Sequence of Focal adhesion kinase 1 (Homo sapiens) (Q05397 2-1052 limits assumed): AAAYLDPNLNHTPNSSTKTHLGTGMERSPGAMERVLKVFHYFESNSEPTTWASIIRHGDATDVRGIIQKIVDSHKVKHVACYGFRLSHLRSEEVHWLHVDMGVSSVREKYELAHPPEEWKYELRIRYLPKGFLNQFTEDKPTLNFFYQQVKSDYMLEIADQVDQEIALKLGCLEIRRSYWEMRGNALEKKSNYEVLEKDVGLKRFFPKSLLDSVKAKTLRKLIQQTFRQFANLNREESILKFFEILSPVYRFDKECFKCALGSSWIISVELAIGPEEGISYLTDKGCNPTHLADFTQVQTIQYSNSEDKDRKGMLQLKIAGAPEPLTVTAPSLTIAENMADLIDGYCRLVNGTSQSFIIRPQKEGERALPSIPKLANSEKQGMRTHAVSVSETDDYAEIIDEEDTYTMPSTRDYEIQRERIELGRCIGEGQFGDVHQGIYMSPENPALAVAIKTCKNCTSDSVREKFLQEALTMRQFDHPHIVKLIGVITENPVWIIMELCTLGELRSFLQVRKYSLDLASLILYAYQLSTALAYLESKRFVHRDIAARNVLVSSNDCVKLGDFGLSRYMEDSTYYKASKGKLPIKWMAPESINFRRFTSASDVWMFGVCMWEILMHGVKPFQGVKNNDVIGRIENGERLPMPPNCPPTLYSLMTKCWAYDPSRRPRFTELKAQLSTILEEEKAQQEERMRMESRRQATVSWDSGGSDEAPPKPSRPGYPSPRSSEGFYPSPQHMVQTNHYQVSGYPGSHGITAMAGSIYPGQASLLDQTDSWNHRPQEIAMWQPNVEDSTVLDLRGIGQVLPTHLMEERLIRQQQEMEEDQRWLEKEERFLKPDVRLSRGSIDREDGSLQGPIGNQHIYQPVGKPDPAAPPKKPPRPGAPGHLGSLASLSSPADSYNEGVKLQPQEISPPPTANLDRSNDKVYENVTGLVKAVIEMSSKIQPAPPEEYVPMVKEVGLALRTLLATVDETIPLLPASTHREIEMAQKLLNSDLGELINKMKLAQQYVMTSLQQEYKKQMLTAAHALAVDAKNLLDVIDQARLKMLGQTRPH

IC50 (B16-F10)	IC50 [1]	IC50 (MCF7)	inhibition [2]	Structure (SMILES)
1.15 µM	6.79 µM	1.02 µM	–	O=C(Nc1nnc(-c2ccc(Cl)cc2)s1)c1ccccc1O
0.56 µM	5.85 µM	0.67 µM	–	O=C(Nc1nnc(-c2ccc(Cl)cc2)s1)c1cc(Br)ccc1O
8.23 µM	19.7 µM	6.47 µM	–	O=C(Cc1ccccc1)Nc1nnc(-c2ccc(Cl)cc2)s1
1.16 µM	7.02 µM	1.21 µM	–	O=C(Nc1nnc(-c2ccc(F)cc2)s1)c1ccccc1O
1.39 µM	7.47 µM	2.17 µM	–	COc1ccc(-c2nnc(NC(=O)c3ccccc3O)s2)cc1
2.02 µM	9.36 µM	2.76 µM	–	O=C(Nc1nnc(-c2ccccc2)s1)c1ccccc1O
1.14 µM	6.89 µM	1.12 µM	–	O=C(Nc1nnc(-c2ccccc2)s1)c1cc(Cl)ccc1O
0.68 µM	6.13 µM	0.75 µM	–	O=C(Nc1nnc(-c2ccc(F)cc2)s1)c1cc(Cl)ccc1O
1.97 µM	8.54 µM	2.36 µM	–	Cc1ccc(-c2nnc(NC(=O)c3ccccc3O)s2)cc1
0.31 µM	5.32 µM	0.45 µM	Active	O=C(Nc1nnc(-c2ccc(Cl)cc2)s1)c1cc(Cl)ccc1O
4.06 µM	12.7 µM	4.85 µM	–	O=C(Nc1nnc(-c2ccc(Cl)cc2)s1)c1ccccc1
4.65 µM	11.9 µM	4.49 µM	–	O=C(Nc1nnc(-c2ccccc2)s1)c1ccc(Cl)cc1

The next lines start with the molecule.

Structure (SMILES)	IC50 (B16-F10)	IC50 [1]	IC50 (MCF7)	inhibition [2]
Cc1ccc(-c2nnc(NC(=O)c3cccnc3)s2)cc1	3.88 µM	12.4 µM	4.52 µM	–
COc1ccc(C(=O)Nc2nnc(-c3ccccc3)s2)cc1	1.75 µM	7.89 µM	1.83 µM	–
O=C(Nc1nnc(-c2ccccc2)s1)c1ccccc1	5.15 µM	16.2 µM	5.87 µM	–
O=C(Nc1nnc(-c2ccccc2)s1)c1ccc(F)cc1	4.36 µM	14 µM	4.85 µM	–
O=C(Nc1nnc(-c2ccccc2)s1)c1cc(Br)ccc1O	1.28 µM	7.25 µM	1.28 µM	–
CN[C@@H]1C[C@H]2O[C@@](C)([C@@H]1OC)n1c3ccccc3c3c4c(c5c6ccccc6n2c5c31)C(=O)NC4 [STAUROSPORINE]	–	–	3.07 µM	–
COc1ccc(-c2nnc(NC(=O)c3ccccc3)s2)cc1	1.58 µM	7.71 µM	1.55 µM	–
Cc1ccc(-c2nnc(NC(=O)c3ccccc3)s2)cc1	3.52 µM	11.7 µM	3.57 µM	–
COc1ccc(-c2nnc(NC(=O)c3cccnc3)s2)cc1	2.36 µM	9.75 µM	2.99 µM	–
O=C(Nc1nnc(-c2ccc(F)cc2)s1)c1ccccc1	4.75 µM	15.5 µM	5.35 µM	–
O=C(Cc1ccccc1)Nc1nnc(-c2ccc(Br)cc2)s1	9.06 µM	21.5 µM	7.52 µM	–
O=C(Nc1nnc(-c2ccccc2)s1)c1cccnc1	6.18 µM	18.6 µM	8.22 µM	–
Cc1ccc(C(=O)Nc2nnc(-c3ccccc3)s2)cc1	2.76 µM	9.84 µM	3.28 µM	–
O=C(Nc1nnc(-c2ccc(F)cc2)s1)c1cc(Br)ccc1O	1.02 µM	6.41 µM	0.86 µM	–
